In series [1] the test system is Vero. In words: Cytotoxicity against African green monkey Vero cells assessed as reduction in cell viability incubated for 48 hrs by neutral red assay. It is filed as cell-based. The note with it: Chlorocebus sabaeus. An outline of the steps: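 Vero cells grown in MEM with 10% heat-inactivated FCS, 0.15% NaHCO3, penicillin and streptomycin at 37 °C, 5% CO2. Seeded at 25 000 cells per well, 24 h, then compound for 48 h. Viable cells by neutral red uptake. IC50 from log plots of growth inhibition against concentration. Doxorubicin positive control, DMSO vehicle control. Top concentration 20 μM.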

In series [2] the test system is Leishmania donovani. Kind of series: Antileishmanial activity against promastigote form of Leishmania donovani S1 Sudan assessed as reduction in parasite growth incubated for 72 hrs by alamar blue assay. The class given is functional, organism-based. An outline of the steps: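 S1 Sudan promastigotes kept at 26 °C in RPMI-1640 (no bicarbonate or pyruvate) with 10% FBS, subcultured twice weekly. Compounds added to promastigotes at 2 × 10^6 cells per mL at final 40, 8 and 1.6 μg mL−1, 72 h at 26 °C. Growth read by Alamar blue. IC50 from non-linear dose–response logistic regression. Triplicate. Pentamidine and amphotericin B standards.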

Series [3] concerns the target T1, Enoyl-[acyl-carrier-protein] reductase [NADH] (Mycobacterium tuberculosis) (UniProt P9WGR1).
T1 sequence (whole entry): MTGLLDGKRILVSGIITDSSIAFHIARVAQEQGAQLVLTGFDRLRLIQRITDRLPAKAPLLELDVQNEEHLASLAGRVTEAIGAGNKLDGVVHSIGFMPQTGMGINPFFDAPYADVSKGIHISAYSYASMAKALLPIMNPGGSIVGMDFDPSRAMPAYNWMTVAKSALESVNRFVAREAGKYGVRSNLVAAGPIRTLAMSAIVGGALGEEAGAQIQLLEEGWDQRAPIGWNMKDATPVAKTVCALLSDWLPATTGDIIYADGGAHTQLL
In words: Inhibition of Mycobacterium tuberculosis InhA at 40 uM using DD-CoA as substrate relative to control. An outline of the steps: (§1)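 Wild-type InhA (100 nM) starts the reaction with 25 μM trans-2-dodecenoyl-CoA and 250 μM NADH in 30 mM PIPES, 150 mM NaCl, pH 6.8. Compound is present at a fixed 40 or 50 μM. Initial velocity is compared with a no-inhibitor control and expressed as percent inhibition.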

A short description of series [4]: Lipophilicity, log P of the compound. As to conditions: octanol/water. The class given is physicochemical.
In series [5] the test system is Mycobacterium tuberculosis. In words: Antitubercular activity against Mycobacterium tuberculosis H37Rv assessed as reduction in microbial growth incubated for 5 days by visual inspection method. It is filed as functional. The note with it: 120 h, time 5 day. An outline of the steps: (§2)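 Two-fold serial dilution in Middlebrook 7H9-ADS-Gly broth, final concentrations 20 down to 1.25 μM, from DMSO stocks. Inoculated with about 10^6 CFU of mid-log H37Rv, incubated 37 °C for five days. Turbidity recorded visually, then MTT added. MIC is the lowest concentration preventing growth (yellow colour). Three biological repeats, each in technical duplicate; rifampicin control.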

In series [6] the test system is Mycobacterium tuberculosis. In words: Antitubercular activity against Mycobacterium tuberculosis H37Rv assessed as reduction in microbial growth incubated. It is filed as functional. An outline of the steps:
as §2

Series [7] deals with T1, Enoyl-[acyl-carrier-protein] reductase [NADH] (Mycobacterium tuberculosis). In words: Inhibition of recombinant Mycobacterium tuberculosis InhA expressed in Escherichia coli BL21 using DD-CoA as substrate by UV-Vis spectrophotometry. As to conditions: time 5.0 min.
The subject of series [8] is Mycobacterium tuberculosis. Kind of series: Antitubercular activity against Mycobacterium tuberculosis H37Rv assessed as reduction in microbial growth incubated for 1 week by MTT assay. It is filed as functional. The note with it: 168 h, time 1 weeks.
Series [9] concerns the target T1, Enoyl-[acyl-carrier-protein] reductase [NADH] (Mycobacterium tuberculosis). In words: Inhibition of Mycobacterium tuberculosis InhA at 50 uM using DD-CoA as substrate relative to control. An outline of the steps:
as §1

Series [10] relates to Mycobacterium tuberculosis. Kind of series: Antitubercular activity against Mycobacterium tuberculosis H37Rv assessed as reduction in microbial growth incubated for 5 to 7 days by inverted plate count method. The class given is functional. As to conditions: time 5-7 day.

Activity calls are given as the source filed them. The calls are words filed in the database; no cut-off is given here.

For `CCCCCCCCCCCCCn1cc(COc2ccccc2O)nn1`, the figures for the IC50 in series [1] and in series [2] were above 20 µM and 13.4 µM, respectively. Further, the inhibition in series [3] was determined as 63%. In series [4], the logP is 5.67. The MIC99 in series [5] is above 100 µM.
Regarding `CCc1cn(Cc2ccc(Oc3ccccc3C)c(O)c2)nn1`, the MIC in series [6] is 3.9 µM.
Turning to `C[C@@H]1[C@H](O)[C@@H](C)/C=C/C=C/C=C/C=C/C=C/C=C/C=C/[C@H](O[C@@H]2O[C@H](C)[C@@H](O)[C@H](N)[C@@H]2O)C[C@@H]2O[C@](O)(C[C@@H](O)C[C@@H](O)[C@H](O)CC[C@@H](O)C[C@@H](O)CC(=O)O[C@H]1C)C[C@H](O)[C@H]2C(=O)O` [AMPHOTERICIN B], the IC50 in [2] came to 0.11 µM.
`CCCCc1cn(Cc2ccc(Oc3ccc(Cl)cc3O)c(Cl)c2)nn1`: the inhibition in series [7] came to 98%. Also, in series [8], the minimum inhibitory concentration (MIC) turned out to be 1.5 µM.
Turning to `CCCCCc1c(CO)nnn1Cc1ccc2ccccc2c1`, the 50% inhibitory concentration (IC50) in [1] was above 20 µM; in [2] it was 31.4 µM. Further, the inhibition result in series [9] was “inactive”. The MIC99 in series [5] was above 100 µM.
`Oc1cc(Cl)ccc1Oc1ccc(Cl)cc1Cl` [TRICLOSAN]: the MIC99 in series [5] came out at 43 µM.
As for `CC(C)=CCC/C(C)=C\Cn1cc(COc2ccccc2O)nn1`, the concentration for half-maximal inhibition (IC50) in series [1] was above 20 µM; in series [2], 55 µM. Moreover, in series [3], the inhibition was 85%. In addition, in series [5], the MIC99 was above 100 µM.
Turning to `CCCc1cn(Cc2ccccc2O)nn1`, the IC50 in [1] was above 20 µM; in series [2], above 60 µM. The same compound showed an inhibition in series [9] of 92%. In addition, in [5], the MIC99 is 20 µM.
`CCc1cn(Cc2ccc(Oc3ccccc3C#N)c(O)c2)nn1`: the minimum inhibitory concentration (MIC) in [6] was 2.02 µM.
On the same count and under the same terms, then `Cc1ccccc1Oc1ccc(Cn2cc(-c3ccccc3)nn2)cc1O`, with at most 11.1 µM.
`CCCCCc1cn(Cc2ccccc2O)nn1`: the IC50 in series [1] is above 20 µM; in series [2] it was above 60 µM. The inhibition entry in series [9] was “inactive”. In series [5], the MIC99 worked out at 20 µM.
Turning to `CC(C)=CCC/C(C)=C/Cn1cc(COc2ccccc2O)nn1`, the figures for the IC50 in [1] and in series [2] were above 20 µM and 51.9 µM, respectively. In addition, in series [3], the inhibition entry was “inactive”. The MIC99 in [5] is above 100 µM.
As to `Oc1ccccc1Cn1cc(-c2ccccc2)nn1`, the IC50 in series [1] is above 20 µM; in series [2] it was above 60 µM. The inhibition result in series [9] is “inactive”. In addition, in [5], the MIC99 worked out at 20 µM.
With `CCCCCCCCc1ccc(Oc2ccccc2)c(O)c1`, the MIC in [10] is 1.9 µM.

For the origin of these results see ChEMBL document CHEMBL4673194 (RSC Med Chem, 2021).
